This excerpt belongs to a sample that is enriched for hits.
CHOP inhibitor: CHOP inhibition in unfolded protein response | CHO-K1 CHOP-promoter luciferase, tunicamycin-induced, 15-18 h | inhibition, % at 10 µM | hit rate 3.8% among 220,000 | AID 2732;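 active = compounds that reduced the stress-induced luciferase reporter signal by more than about 70% of percent inhibition, limit read from the data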;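 also: 0% = tunicamycin plus vehicle and 100% = wells without tunicamycin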
iPSC survival up: hiPSC single-cell survival enhancement. hit rate 0.044% among 360,000. survival enhancement, % at 20 µM. ATPlite luminescence; 100% = ROCK inhibitor wells, 0% = DMSO; in the data active = survival enhancement above about 18%;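 also: cells exposed to compounds for 16 hours before the ATP read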
XBP1 UPR activ: adaptive UPR (XBP1) activation. CHO-XBP1 luciferase reporter, IRE1-XBP1 UPR activation, luminescence; percent of tunicamycin response, DMSO as zero. activation, % at 20 µM. hit rate 0.33% among 330,000. AID 463104;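 active = versus positive control, 20 µM dose yields 30% or more activation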;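 also: 100% = tunicamycin at 10 µg/mL and 0% = DMSO only wells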
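Material: CHO cell line with stable XBP1 luciferase reporter; schedule: 16-18 h cell attachment at 37 °C, then 6 h compound exposure; signal: glow luminescence from Steady-Glo reagent; medium: serum-containing F12 medium, 10% FBS; benchmarks: tunicamycin 10 µg/mL and vehicle-only wells; read-out: percent activation relative to tunicamycin reference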
H9c2 protect: myocardial damage modulation in H9c2 cells | H9c2 cardiomyocytes, H2O2 injury protection, ATPLite, 2 h | protection from H2O2 cell death, % at 20 µM | hit rate 0.63% among 360,000;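 active = compounds giving at least 50% protection of heart cells from peroxide-induced death in the single-dose screen, raw or plate-pattern-corrected value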;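 also: 0% = DMSO wells with peroxide and 100% = DMSO wells without peroxide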
UPR CHOP act: apoptotic UPR (CHOP) activation; CHO-CHOP luciferase reporter, luminescence; percent of tunicamycin response over DMSO baseline; activation, % at 10 µM; hit rate 0.34% among 330,000;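 active = at 10 µM dose, activation of 40% or more, normalized to positive control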;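 also: 100% = tunicamycin at 10 µg/mL and 0% = DMSO alone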
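Assay system: CHO-CHOP cells, stable luciferase reporter of PERK-eIF2a-CHOP signalling / Buffer or medium: F12 plus 10% serum / Compound dosing: one dose, 10 µM in 0.5% DMSO / Times: 6 h compound treatment, 37 °C / Technique: luciferase luminescence / Read-out: % reporter activation, DMSO baseline versus tunicamycin full activation / Benchmarks: tunicamycin and DMSO controls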
An asterisk follows results filed as active.

What do the screens show for `CNc1ccc(/C=C2\COc3ccccc3C2=O)cc1[N+](=O)[O-]`?
CHOP inhibitor: -56; iPSC survival up: -5; XBP1 UPR activ: 4; H9c2 protect: 19; UPR CHOP act: 4

Results for O=C(Nc1ccc2c(c1)OCO2)Nc1ccc(Cl)cc1Cl ?
CHOP inhibitor: 91*; iPSC survival up: -2; XBP1 UPR activ: 4; H9c2 protect: -6; UPR CHOP act: 3

How did COc1ccccc1C(=O)NCC(=O)N/N=C/c1cc(Br)ccc1OC(=O)/C=C\c1ccco1 do in these assays?
CHOP inhibitor: 29; iPSC survival up: 1; XBP1 UPR activ: -4; H9c2 protect: 88*; UPR CHOP act: 0

Results for OCC1(Cc2ccccc2)CCN(Cc2cnc(-c3cccc4ccccc34)nc2)CC1 ?
CHOP inhibitor: 36; iPSC survival up: 0; XBP1 UPR activ: 0; H9c2 protect: 3; UPR CHOP act: -1

What do the screens show for `Cc1ccc(-n2c(O)c(C=Nc3ccc4c(c3)OCO4)c3ccccc3c2=O)cc1C`?
CHOP inhibitor: 16; iPSC survival up: -1; XBP1 UPR activ: 1; H9c2 protect: 6; UPR CHOP act: 0

What do the screens show for `O=S1(=O)CC(N2CCCC2)CN1Cc1cn(Cc2ccc(F)cc2)nn1` (stereo not given)?
iPSC survival up: 0

How did COc1ccc(N=Nc2[nH]c3ccc(C)cc3c2O)cc1 do in these assays?
CHOP inhibitor: 91*; iPSC survival up: 3; XBP1 UPR activ: 1; H9c2 protect: -6; UPR CHOP act: 2

Results for Cc1ccc2oc(=O)n(Cc3ccccc3OC(C)C)c2c1 ?
CHOP inhibitor: 84*; iPSC survival up: -3; XBP1 UPR activ: -2; H9c2 protect: -8; UPR CHOP act: -1

What do the screens show for `COc1ccc(NC(=O)CCCN2C(=O)C3CC=CCC3C2=O)cc1` (stereo not given)?
iPSC survival up: 0; XBP1 UPR activ: -2; H9c2 protect: 4; UPR CHOP act: -1

Results for FC(F)(F)c1cccc(N2CCN(c3ccc4nnc(-c5ccccc5)n4n3)CC2)c1 ?
CHOP inhibitor: 85*; iPSC survival up: 1; XBP1 UPR activ: 0; H9c2 protect: -12; UPR CHOP act: 0

How did CCOc1ccccc1/C=N/NC(=O)c1c(C)nc2ccc(Br)cn12 do in these assays?
iPSC survival up: 1; XBP1 UPR activ: -2; H9c2 protect: 2; UPR CHOP act: 1

How did C=CCn1c(C)cc(C(=O)CSc2nc3ccccc3o2)c1C do in these assays?
CHOP inhibitor: 74*; iPSC survival up: 0; XBP1 UPR activ: -4; H9c2 protect: -30; UPR CHOP act: 1

Results for CCOC(=O)C1=C[C@@H](C(C)(C)C)N(S(=O)(=O)c2ccc(C)cc2)[C@H]1c1cccc(Cl)c1 ?
iPSC survival up: -2; H9c2 protect: -8

How did COC(=O)Cn1c(=NC(=O)c2cc(-c3cccs3)nc3ccccc23)sc2cc(S(N)(=O)=O)ccc21 do in these assays?
CHOP inhibitor: 35; iPSC survival up: 1; XBP1 UPR activ: -2; H9c2 protect: 66*; UPR CHOP act: 5

How did N#C/C(=C\c1ccc(O)c(O)c1)S(=O)(=O)c1ccccc1 do in these assays?
CHOP inhibitor: 10; iPSC survival up: 3; XBP1 UPR activ: -4; H9c2 protect: 51*; UPR CHOP act: -2

What do the screens show for `CCOC(=O)C1CCCN(C(=O)CCC(=O)Nc2ccc3nc(N4CCOCC4)cc(C)c3c2)C1` (stereo not given)?
CHOP inhibitor: -29; iPSC survival up: 0; XBP1 UPR activ: 1; H9c2 protect: 59*; UPR CHOP act: -1

How did O=c1c2cc(Cl)ccc2nc(-c2ccccc2)n1O do in these assays?
CHOP inhibitor: 28; iPSC survival up: 0; XBP1 UPR activ: -2; H9c2 protect: 14; UPR CHOP act: 0

Results for CC1=C(C)/C(=N/OC(=O)c2cccc([N+](=O)[O-])c2)C=CC1=O ?
CHOP inhibitor: 92*; iPSC survival up: -3; XBP1 UPR activ: -4; H9c2 protect: -10; UPR CHOP act: 16

How did COc1ccc(-c2nsc3c(N4CCCC4)ncnc23)cc1 do in these assays?
CHOP inhibitor: 90*; iPSC survival up: -5; XBP1 UPR activ: -4; H9c2 protect: -38; UPR CHOP act: -7

How did COc1cc(C2NCC(c3ccc(Cl)cc3Cl)c3c2[nH]c2ccccc32)cc(OC)c1OC (stereo not given) do in these assays?
CHOP inhibitor: 77*; iPSC survival up: -1; XBP1 UPR activ: -2; H9c2 protect: -2; UPR CHOP act: 5

Results for C/C(=N\N=C(/N)SC1CC(=O)N(c2ccc(Br)cc2)C1=O)c1cccs1 (stereo not given) ?
CHOP inhibitor: 87*; iPSC survival up: 0; XBP1 UPR activ: 5; H9c2 protect: -9; UPR CHOP act: 0

What do the screens show for `OC(c1ccc2ccccc2c1)c1ncc(-c2cccc3ccccc23)[nH]1` (stereo not given)?
iPSC survival up: 8; H9c2 protect: -4

What do the screens show for `O=C(Cc1cccc2ccccc12)N/N=C/c1ccc(F)cc1`?
CHOP inhibitor: 74*; iPSC survival up: -1; XBP1 UPR activ: -4; H9c2 protect: -13; UPR CHOP act: 0

What do the screens show for `COc1ccc(/C=C2/SC(=S)N(CCC(=O)O)C2=O)cc1`?
CHOP inhibitor: 84*; iPSC survival up: 7; XBP1 UPR activ: -3; H9c2 protect: -3; UPR CHOP act: -7

Results for CC1=NOC(=O)/C1=C\c1ccc(-c2ccc(Br)cc2)o1 ?
CHOP inhibitor: -2; iPSC survival up: -2; H9c2 protect: -34

How did CCOc1ccc(NC(=O)/C(C#N)=C/c2ccc(N3CCCC3)c(C)c2)cc1 do in these assays?
CHOP inhibitor: 101*; iPSC survival up: 0; H9c2 protect: -32

Results for C(=N\n1cnnc1)/c1cccc(Oc2ccccc2)c1 ?
CHOP inhibitor: 29; iPSC survival up: 0; XBP1 UPR activ: -3; H9c2 protect: -4; UPR CHOP act: 2

How did Cc1[nH]n(-c2ccccc2)c(=O)c1/C=N/NC(=O)COc1ccccc1[N+](=O)[O-] do in these assays?
CHOP inhibitor: 33; iPSC survival up: -2; XBP1 UPR activ: 2; H9c2 protect: 62*; UPR CHOP act: -3

What do the screens show for `COc1cc(-c2cc(NC=O)c3ncc(-c4ccccc4)n3c2)cc(OC)c1OC`?
iPSC survival up: 2; H9c2 protect: 96*

How did C=CCNC(=O)C1CC1(c1cccc(C)c1)c1cccc(C)c1 (stereo not given) do in these assays?
iPSC survival up: -1; XBP1 UPR activ: 0; H9c2 protect: -8; UPR CHOP act: -1

Screening results deposited in PubChem by several laboratories.
